OX1R antag-1: antagonists of human orexin 1 receptor. O43613. CHO/OX1R cells, Fluo-8 calcium fluorescence, orexin A. inhibition, % at 5 µM. hit rate 0.43% among 330,000;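 active = inhibition above its plate's threshold, mean inhibition of all tested compounds on the plate plus 3 SD, cut at about 37% in these data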
Target sequence (O43613 whole entry, looked up): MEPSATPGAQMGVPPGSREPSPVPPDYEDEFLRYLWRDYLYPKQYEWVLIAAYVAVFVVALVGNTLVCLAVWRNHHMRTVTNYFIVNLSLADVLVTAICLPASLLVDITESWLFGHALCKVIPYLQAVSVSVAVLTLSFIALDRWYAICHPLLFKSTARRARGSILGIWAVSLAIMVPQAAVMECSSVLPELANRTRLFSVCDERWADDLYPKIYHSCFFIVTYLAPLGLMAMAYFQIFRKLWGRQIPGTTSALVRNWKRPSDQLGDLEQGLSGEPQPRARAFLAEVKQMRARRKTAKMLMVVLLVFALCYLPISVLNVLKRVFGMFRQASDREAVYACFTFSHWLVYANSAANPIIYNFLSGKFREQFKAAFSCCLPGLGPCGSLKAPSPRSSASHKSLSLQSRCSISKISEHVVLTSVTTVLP
CHO parental Ca: counter-screen for OX1R antagonists: effect in parental CHO cells. parental CHO-K1, ATP-induced calcium, Fluo-8 fluorescence. inhibition, % at 5.6 µM. hit rate 0.63% among 330,000. AID 463079;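 active = inhibition above that plate's mean sample inhibition plus 3 SD, cut at about 26% in these data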
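Test system: parental CHO cells; detection: calcium-sensitive Fluo-8 fluorescence; evaluation: percent inhibition of calcium signal; also added: ATP as calcium-mobilizing challenge; repeats: one well per compound; control set: ATP-challenged DMSO wells low, unchallenged DMSO wells high; compound: single nominal dose of 5.6 µM per compound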
TAAR1 antag: antagonists of human TAAR1; hit rate 1.5% among 360,000; inhibition, % at 3 µM; CHO RD-HGA16 TAAR1, Fluo-8 calcium fluorescence, antagonist;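 active = inhibition above a per-plate cutoff, the mean inhibition of test compounds on that plate plus 3 SD, cut at about 49% in these data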
Target sequence (Q96RJ0 whole entry, looked up): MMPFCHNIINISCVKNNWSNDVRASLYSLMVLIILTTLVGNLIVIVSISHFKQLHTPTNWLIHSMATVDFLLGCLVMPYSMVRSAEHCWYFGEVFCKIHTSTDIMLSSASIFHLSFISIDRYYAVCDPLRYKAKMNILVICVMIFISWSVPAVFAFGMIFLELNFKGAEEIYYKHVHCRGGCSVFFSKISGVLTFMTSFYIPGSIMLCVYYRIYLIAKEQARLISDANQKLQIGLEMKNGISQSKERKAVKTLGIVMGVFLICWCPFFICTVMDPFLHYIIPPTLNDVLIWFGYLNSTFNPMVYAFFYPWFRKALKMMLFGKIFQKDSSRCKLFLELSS
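Assay system: CHO-derived RD-HGA16 cells stably expressing human TAAR1 plus Gα16. Timing: 140 s kinetic read after compound, 140 s after agonist. Technique: kinetic Fluo-8 calcium fluorescence measurement. Measure: % inhibition of agonist calcium response.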
OX1R antag-2: OX1R (human) antagonism; O43613; OX1R-expressing cells, FRET antagonist read-out; inhibition, % at 6.6 µM; hit rate 1.8% among 330,000; AID 485270; in the data active = inhibition mostly above about 38%, no sharp cut-off; inactive = mostly below about 40%
TAAR1 agonist: human TAAR1 agonism. CHO RD-HGA16 TAAR1, Fluo-8 calcium fluorescence; vehicle wells 0%, saturating PEA agonist 100%. hit rate 0.99% among 360,000. Q96RJ0. activation, % at 3 µM;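 active = activation above the mean activation of all test compounds in the run plus 3 SD, cut at about 38% in these data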
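Assay system: CHO-derived RD-HGA16 cells with stable Gα16 and human TAAR1; timing: 17-24 h seeding, 75 min 37 °C dye, 30 min RT; read-out: % activation from peak over basal fluorescence ratio, DMSO-to-PEA scaled; measured by: kinetic Fluo-8 calcium fluorescence; benchmarks: low control DMSO, high control PEA (EC100); doses: 3 µM single concentration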
Large screens that a line does not name were inactive. An excerpt weighted towards active compounds, which were near 3.9% of everything screened.

Cc1ccc([C@H]2C(C(=O)O)=CC[C@@H](c3ccc(C(C)C)cc3)N2S(=O)(=O)c2ccc(C)cc2)cc1	CHO parental Ca 37
N#CC(C#N)=C1C=C2C=C(N3CCCCCC3)CCC2CC1 (stereo not given)	TAAR1 antag 104, TAAR1 agonist 957 (no result: OX1R antag-1, CHO parental Ca, OX1R antag-2)
COCCCNC(=O)CSc1nc2ccccc2c(=O)n1CCc1ccc(S(N)(=O)=O)cc1	TAAR1 antag 57.1
O=C(CSc1ccc(Cl)cc1)Nc1cccc(-c2nnc(-c3ccco3)o2)c1	none
COc1ccc(CCn2c(=N)c(C(=O)NCCN3CCOCC3)cc3c(=O)n4ccccc4nc32)cc1OC	OX1R antag-2 50
N#CCC(=O)Nc1ccc(C(=O)Nc2cccc(S(=O)(=O)N3CCCC3)c2)cc1	none (no result: OX1R antag-1, CHO parental Ca, OX1R antag-2)
COc1cc(/C=N/NC(=O)Nc2cccc3nsnc23)cc(OC)c1OC	none (no result: OX1R antag-1, CHO parental Ca, OX1R antag-2)
O=C(N/N=C/c1ccc(Br)s1)c1ccco1	none
N=c1c(C(=O)NCc2ccco2)cc2c(=O)n3ccccc3nc2n1CC1CCCO1 (stereo not given)	OX1R antag-2 49
CCOC(=O)[C@]12CCC=C1N(Cc1ccc(Cl)cc1Cl)C(=O)[C@H](CC(=O)N1CCC(c3ccccc3)CC1)C2	none (no result: OX1R antag-1, CHO parental Ca, OX1R antag-2)
C=CCc1ccc(OCCOc2ccc(/C=N/n3cnnc3)cc2OCC)c(OC)c1	CHO parental Ca 67
CCCCN(C(=O)CSc1nnc(-c2ccccc2)o1)c1c(N)n(CCC)c(=O)[nH]c1=O	none
O=C(NCc1csc2ccccc12)Nc1cc(Cl)cc(Cl)c1	OX1R antag-2 52.5
COc1ccc(S(=O)(=O)NC(=O)C2(C)CCN2C(=O)C(C)(C)c2ccccc2)cc1 (stereo not given)	none (no result: OX1R antag-1, CHO parental Ca, OX1R antag-2)
Cc1cc(C(=O)N/N=C/c2c3ccccc3cc3ccccc23)n[nH]1	none
COc1ccc(C(=O)N/N=C/c2cccc3cccnc23)cc1	none
CN(C)c1ccc(-c2nn3c(-c4ccccc4Cl)nnc3s2)cc1	OX1R antag-2 59
COc1cccc(-c2nc3ccccc3s2)c1O	none
COc1ccccc1C(=O)Nc1nc2ccc(S(C)(=O)=O)cc2s1	OX1R antag-2 41
CN1OC[C@@H]2CN(C(=O)NC3CCCCC3)[C@H](c3ccc(N4CCCCC4)cc3)C[C@@H]21	none (no result: OX1R antag-1, CHO parental Ca, OX1R antag-2)
COc1ccc(CCN2C(=O)C(Oc3ccccc3C)C2c2ccc3c(c2)OCO3)cc1 (stereo not given)	TAAR1 antag 56
COc1cc(SC)ccc1C(=O)Nc1cccc(S(=O)(=O)NC2=NCCCCC2)c1	none
O=C(N/N=C\c1cn(-c2ccccc2)nc1-c1ccccc1)c1ccc(Br)o1	TAAR1 antag 54
CCOC(=O)C1CCCN(c2cc(C)nc3cc(-c4ccc(F)cc4)nn23)C1 (stereo not given)	TAAR1 agonist 43
CCOc1cccc(C=NNC(=O)C(=O)Nc2cccc(C(F)(F)F)c2)c1O	none (no result: OX1R antag-1, CHO parental Ca, OX1R antag-2)
COc1ccc(CN(C)C(=O)C(Cc2ccccc2)NC(=O)c2ccccc2)c(OC)c1OC (stereo not given)	TAAR1 antag 54 (no result: OX1R antag-1, CHO parental Ca, OX1R antag-2)
O=C(c1ccccc1)N1CCC2CCN(S(=O)(=O)c3ccccc3)CC21 (stereo not given)	none (no result: OX1R antag-1, CHO parental Ca, OX1R antag-2)
COc1ccc(NC(=O)c2cc(-c3ccccn3)nc3ccccc23)c(OC)c1	TAAR1 antag 54.4
O=C(NNc1ccnc2cc(Cl)ccc12)C1CCCCC1	CHO parental Ca 34.6
CCO[C@H]1OC(C(=O)NCc2nc3ccccc3[nH]2)=C[C@@H](c2ccccc2)[C@@H]1CCCO	none
Fc1ccc(/C=C2\CCCC3=C2Nc2ncnn2C3c2ccc(F)cc2)cc1 (stereo not given)	TAAR1 antag 65
Cc1cc(C(=O)Nc2cccc3c2O[C@@H](CN(C)S(C)(=O)=O)[C@H](C)CN([C@@H](C)CO)C3=O)n(C)n1	none
COc1cccc(C(=O)NCCN2CCC(n3c(=O)[nH]c4ccccc43)CC2)c1	none (no result: OX1R antag-1, CHO parental Ca, OX1R antag-2)
CC(C)COc1ccc(CNC(=S)NCc2ccccc2)cc1	none
O=C1c2ccccc2[C@@H]2C[C@@H](O)[C@H](Nc3cccc4ccccc34)CCN12	OX1R antag-2 42.3
CCOC(=O)C1CCCN(C(=S)Nc2ccc(F)cc2)C1 (stereo not given)	TAAR1 agonist 51
O=C(CN1C(=O)/C(=C/c2ccccc2F)Sc2ccccc21)NCC1CCCO1 (stereo not given)	OX1R antag-2 66
Cc1nn(-c2ccccc2)c2sc(C(=O)NNC(=O)COc3ccccc3)cc12	OX1R antag-2 48.6
CCCN(CC(=O)Nc1ccccc1OC)C(=O)c1ccc(S(=O)(=O)Nc2ccccc2OC)cc1	none (no result: OX1R antag-1, CHO parental Ca, OX1R antag-2)
COCCCn1c(C(=O)NCCN2CCOCC2)cc2c(=O)n3cccc(C)c3nc21	none
COc1ccc(C(=O)N(C)[C@H]2C[C@H]3c4[nH]c5c(-c6ccccc6)cccc5c4CCN3C(=O)[C@H]2[C@H](C)O)cc1	none (no result: OX1R antag-1, CHO parental Ca, OX1R antag-2)
CCOC(=O)C1CCCN(C(=O)c2ccc(-c3ccccc3)cc2)CC1 (stereo not given)	none (no result: OX1R antag-1, CHO parental Ca, OX1R antag-2)
COc1ccc(C(=O)Nc2ccc(C(=O)c3ccccc3)cc2)cc1	none
Cn1nc(C(C)(C)C)cc1C(=O)NCc1ccc2c(c1)OCO2	CHO parental Ca 48
COc1ccccc1C(CC(=O)c1ccccc1)C(=O)c1ccccc1 (stereo not given)	TAAR1 antag 73 (no result: OX1R antag-1, CHO parental Ca, OX1R antag-2)
O=C(NCc1cc(Cl)cc(Cl)c1)c1csc([C@@H]2C[C@H](O)[C@@H](CO)O2)n1	none (no result: OX1R antag-1, CHO parental Ca, OX1R antag-2)
CN(C)CCNC(=O)Cn1ccc2cc(S(=O)(=O)N3CCCCCC3)ccc21	none
CCOC(=O)C1CCCN(C(=O)c2ccc(S(=O)(=O)N3CCCC3)cc2)C1 (stereo not given)	none
COc1ccc(CN2C(=O)CN(S(C)(=O)=O)CC2(C)C(=O)NCc2ccccc2)cc1OC (stereo not given)	none (no result: OX1R antag-1, CHO parental Ca, OX1R antag-2)
COCC1CCN(C(=O)c2cc(COc3ccccc3SC)on2)C1 (stereo not given)	none
COc1cc2sc3ccc(C#CC4(O)CCCCC4)cc3c(=O)c2cc1OC	none
CN1C(=O)[C@@](O)(c2cn(C)c3ccccc23)c2cc(Br)ccc21	none (no result: OX1R antag-1, CHO parental Ca, OX1R antag-2)
O=C(c1cc(COc2ccc3ncccc3c2)on1)N1CCCC(O)C1 (stereo not given)	none
CCN(c1ccccc1)S(=O)(=O)c1ccc(NC(=O)c2nc(S(C)(=O)=O)ncc2Cl)cc1	OX1R antag-1 62, CHO parental Ca 46 (no result: TAAR1 antag, TAAR1 agonist)
O=C(NCc1cccnc1)c1cccn2c(=O)c3sccc3nc12	OX1R antag-2 61
CC(C)COc1ccc(/C(=N/O)c2ccccc2)cc1	CHO parental Ca 32.9
COc1ccc([C@H]2CC(=O)C=C(c3ccc4ccccc4c3)C2)cc1OC	none
Cc1cccc2cc(C#N)c(NCCNS(=O)(=O)c3ccccc3)nc12	OX1R antag-2 58
COc1ccc(S(=O)(=O)N2CCOC2CNC(=O)C(=O)NCCc2ccc(S(N)(=O)=O)cc2)cc1 (stereo not given)	CHO parental Ca 72
CC1(C)N([O-])C(c2cccs2)=C[N+]1=O	CHO parental Ca 29
CC(C)CN(C(=O)CSc1nc2ccccc2o1)c1c(N)n(Cc2ccccc2)c(=O)[nH]c1=O	OX1R antag-2 31
Cc1ccccc1OCCNc1cc(N2CC(C)NC(C)C2)ccc1[N+](=O)[O-] (stereo not given)	TAAR1 agonist 49
COc1ccc(OC)c(CNn2c(-c3ccccc3F)nc3ccccc3c2=O)c1	none
